In the EternaBench riboswitch data:

Test system: MS2 coat protein
Experiment: apparent Kd, MS2 coat protein; higher = weaker binding; RNA-MaP array; FMN 200 µM where present
Summary of the method: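 The apparent Kd is reported as the median of filtered per-cluster binding-curve fits. To get these curves, designs transcribed by stalled E. coli RNA polymerase on Illumina sequencing-chip clusters were titrated with SNAP-549-labelled MS2 coat protein from 0.7 or 1.5 nM, doubling to 3 µM. Titrations were run without and then with constant ligand in 100 mM Tris-HCl pH 7.5, 80 mM KCl, 4 mM MgCl2, BSA, DTT, yeast tRNA and Tween-20, and green signal was normalised to red-channel RNA signal and control-cluster median Fmax.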

[1] = designed as: OFF switch for flavin mononucleotide, no ligand
[2] = ligand present: flavin mononucleotide, designed as: OFF switch for flavin mononucleotide
[3] = designed as: ON switch for flavin mononucleotide, no ligand
[4] = ligand present: flavin mononucleotide, designed as: ON switch for flavin mononucleotide

Row | Sequence | apparent Kd [1] | apparent Kd [2] | apparent Kd [3] | apparent Kd [4]
1 | CUUUUGUGAGGAUAUUCGUAGUAGGGUCAUGGCAUUAUUAUGAAGAAGGCACAUGAGGAUCACCCAUGUACCUU | 17.3 nM | 34.6 nM | – | –
2 | GAAAAACAUGAGGAUCACCCAUGUAAAAAAAUGGGAGGAUAUACAAAGACGAAAGUCAAAGUAGAAGGCCUGAAAG | – | – | 54.9 nM | 20.7 nM
3 | GAAAACAGAGGAUAUACAAAAUUAUGACGAAAGUCAUAAAAACAUGAGGAUCACCCAUGUAGAAGGCUGAAGAA | 29 nM | 26.9 nM | – | –
4 | GAAGAGACAGGAUAUACAUGAGGAUCACCCAUGUGAGGAUGUUGGAGGCGGAGGAGGUGUAGAAGGGUCAAAGA | 31.2 nM | 28.7 nM | – | –
5 | GAAGCACAUGAGGAUCACCCAUGUGAGGAUAUCCGUCUGGUCCGGCCGGACCAGUACCGGAGAAGGCGCGUAAA | 59.1 nM | 42 nM | – | –
6 | GACACUAUGUUUGUCAGAUAGAGAGAGGAUAUGGGUCAUGAGACAUGAGGAUCACCCAUGUAUAAUCAGAAGGCUCGAGUACGA | – | – | 19.1 nM | 13.7 nM
7 | GACACUAUGUUUGUCAGAUAGAGAGAGGAUAUGGGUUAUGAGACAUGAGGAUCACCCAUGUUUAUUCAGAAGGCUCGAGUACGA | – | – | 90.9 nM | 11.8 nM
8 | GACAUACAUGAGGAUCACCCAUGUUCAGAAGGGCAAGGAUAUGUGUGGAAACCAUACUAUACAGAAGGUGUCUGUC | – | – | 34.7 nM | 20.3 nM
9 | GACAUGAGGAUCACCCAUGUCCCUCCAGAAGGCUGGCGCGCGAAACCUAUAUCGGUUCCGGGCACAGAGGAUAUGGGCGGUUGG | – | – | 199 nM | 27.2 nM
10 | GACAUGGUCCAGAAGGGCUAUUUAUUUAAGUAUGAUUUAGAACAGCAUAGCAGGAUAUGGCUAACAUGAGGAUCACCCAUGUUC | – | – | 20.1 nM | 13.3 nM
11 | GACGGAUGUAUAGGAUAUGCUGAGGAAUACUCAGCAGAAGGAUACAUGAGGAUCACCCAUGUAACCGUCAAUAAUAAUAAUAAU | 15.7 nM | 29.9 nM | – | –
12 | GACUCGAAUGUAGGAUAUGCUGAGGAAUACUCAGCAGAAGGACAUGAGGAUCACCCAUGUAAAUGAGUGAAUAAUAAACGAGUC | 1410 nM | 197 nM | – | –
13 | GACUCGUAAGUGAGGAUAUGGCUGUGCAGCUACAGCCAGAAGGCACAUGAGGAUCACCCAUGUGAUGGAAUUUU | 15.9 nM | 30.6 nM | – | –
14 | GACUGAUUGUAGAAGGUACUUGAAAAUAUAUAAUAUCUCAUGUGACAUGAGGAUCACCCAUGUAGUAAGGAUAUACAUAUCACA | – | – | 17.7 nM | 17.9 nM
15 | GACUGCAUGUAAGGAUAUCGACUGGAAUACAGUCGAGAAGGUACAUGAGGAUCACCCAUGUAAUAAGAUCAAUAAUAAGCAGUC | 14.9 nM | 33.1 nM | – | –
16 | GACUGCUGAGGAUAUACAUGAGGAUCACCCAUGUGCUUCAGUAUCGAAAGAUGCAUGGGUAGAAGGUGGUAGUC | 70.6 nM | 54.4 nM | – | –
17 | GAGAAGAGGGAAGGAUAUACAUGAGGAUCACCCAUGUAGAUAGGUAAAAUAGGAAGAAGAAGAAUGUAGAAGGUCCGGUUUGUU | 15.2 nM | 15.9 nM | – | –
18 | GAGAAGUCAGGAUAUGCUGCUCGUCACUUGCGUGAUGAGUAGCAGAAGGGACAUGAGGAUCACCCAUGUAAAGG | 136 nM | 315 nM | – | –
19 | GAGAGAGGAUGAGGAUAUGCAGUAAUAAUGAUAGCAGAAGGCAUAGACAUGAGGAUCACCCAUGUGGGAAUAAUCCAGAGAGAG | – | – | 188 nM | 272 nM
20 | GAGCGAAAGCUCAAUGUCGAUAGCAGAAGGACAUCCUUUAACAUGAAAACAUGAGGAUCACCCAUGUAGGAUAUGCUAUCGACU | 6.66 nM | 7.92 nM | – | –
21 | GAGCGAAAGCUCAAUGUCGAUAGCAGAAGGACAUGAAAACAUGAAAACACAUGAGGAUCACCCAUGUAGGAUAUGCUAUCGACU | 9.43 nM | 84.8 nM | – | –
22 | GAGCGCUGUCAAGGAUAUCCGAAAAGAAAAUAAGGAGAAGGUGACAUGAGGAUCACCCAUGUGCACUGGGUGGACGCGCGCUCC | 459 nM | 256 nM | – | –
23 | GAGCUCAAUGAGAAGGGUUACAUGAGGAUCACCCAUGUCGACCUUGGCGUAACAGGAUAUCAUCGGGCUCAGUGCGUUGACCCA | 24.9 nM | 108 nM | – | –
24 | GAGCUCGAUGAGAAGGGUUACAUGAGGAUCACCCAUGUCGACCUUGGCGUAACAGGAUAUCAUCGGACUCAGUGCGUUGACCCA | 25.6 nM | 137 nM | – | –
25 | GAGGCCCAAACAUGAGGAUCACCCAUGUGUUUAGUCCUCACAUAGGAUAUCCACACGAGAAGUGUGGAGAAGGAUGAGGGCGUC | 49 nM | 101 nM | – | –
26 | GAGGCUAAAGGAUAUACAUGAGGAUCACCCAUGUGGAGGAAGGUUAGAUGAGGAGAAGGUAGAAGGUUAGGCGG | 37.3 nM | 30.9 nM | – | –
27 | GAGUAGAUCCGAGGAUAUACAAUCCGGAAACGGUACAUGAGGAUCACCCAUGUAGAAGGCGGAUCUACAGGUACUAAAGUACCA | 6.24 nM | 8.12 nM | – | –
28 | GAGUCUCUAUUAGAACCGAUACGAACAUGAGGAUCACCCAUGUAGGAUAUGCUAAAAGUUGUGUUGCAGAAGGACAUUUAAAGC | 10.6 nM | 9.89 nM | – | –
